Experimental data: the EternaBench riboswitch data

Test system: MS2 coat protein
Assay: apparent Kd, MS2 coat protein; higher = weaker binding; RNA-MaP array; FMN 200 µM where present
Summary of the method: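 Green signal from SNAP-549-labelled MS2 coat protein was normalised to red-channel RNA signal and to the median Fmax of control clusters. The protein was titrated from 0.7 or 1.5 nM, doubling to 3 µM, without and then with constant ligand, over designs transcribed by stalled E. coli RNA polymerase on Illumina sequencing-chip clusters, in 100 mM Tris-HCl pH 7.5, 80 mM KCl, 4 mM MgCl2, BSA, DTT, yeast tRNA and Tween-20. The apparent Kd is the median of filtered per-cluster binding-curve fits.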

[1] = designed as: OFF switch for flavin mononucleotide, no ligand
[2] = ligand present: flavin mononucleotide, designed as: OFF switch for flavin mononucleotide
[3] = designed as: ON switch for flavin mononucleotide, no ligand
[4] = ligand present: flavin mononucleotide, designed as: ON switch for flavin mononucleotide

| Sequence | apparent Kd [1] [nM] | apparent Kd [2] [nM] | apparent Kd [3] [nM] | apparent Kd [4] [nM] |
| --- | --- | --- | --- | --- |
| UGUAUGGACAGAGGAUAUACGGCUAGGAGAUACUAGCCACUAUUCCUCACAUGAGGAUCACCCAUGUAGAAGGCUGUCCAUACU | 17.2 | 120 |  |  |
| UGUAUGUAGGAGAAGGAGGACUUCAUGAGGAUCACCCAUGUGUUAGGACUUAGGAUAUUUGACGACAUGAGGAUCACCCAUGUG |  |  | 58.3 | 49.6 |
| UGUAUUAACGGAGGAUAUCGAUAUCAAACAUGAGGAUCACCCAUGUUGAGGAUCACCCAUGUCCACGAGAAGGCCGGCGUACUC |  |  | 30.3 | 30 |
| UGUAUUAACGGAGGAUAUCGAUAUCAAACAUGAGGAUCACCCAUGUUGAGGAUCACCCAUGUCCAUGAGAAGGCCGGCGUACUC |  |  | 41.8 | 32.9 |
| UGUAUUAACGGAGGAUAUCGAUAUCAAACAUGAGGAUCACCCAUGUUGAGGAUCACCCAUGUCCAUGAGAAGGCCGGCGUACUU |  |  | 36.2 | 29.4 |
| UGUCAAAAUGAAGGAUAUCUAAGCAUAAACCAUAGAGAAGGUCAAUAGUACAUGAGGAUCACCCAUGUUAGAAUAGAUGGGUUA | 99.9 | 155 |  |  |
| UGUCGGAACAGAGGAUAUUACAUGAGGAUCACCCAUGUAUGAACCAAUAGCUGGAAACAGCAAUGUAAGAAGGCUGCUCCGACA | 11.9 | 147 |  |  |
| UGUCGGAGCAGAGGAUAUUACAUGAGGAUCACCCAUGUAUGAACCAAUAGCUGGAAACAGCAAUGUAAGAAGGCUGCUCAGACA | 11.9 | 137 |  |  |
| UGUCGGAGCAGAGGAUAUUACAUGAGGAUCACCCAUGUAUGAACCAAUAGCUGGAAACAGGAAUGUAAGAAGGCUGCUCCGACA | 6.17 | 30.1 |  |  |
| UGUCGGAGCAGAGGAUAUUACAUGAGGAUCACCCAUGUAUGAACCAAUAGCUGGACACAGCAAUGUAAGAAGGCUGCUCCGACA | 11.4 | 133 |  |  |
| UGUCGGAGCAGAGGAUAUUACAUGAGGAUCACCCAUGUAUGAACCAAUCGCUGGAAACAGCAAUGUAAGAAGGCUGCUCCGACA | 10.3 | 73.7 |  |  |
| UGUCGGAGCAGAGGAUAUUACAUGAGGAUCACCCAUGUAUGAACCGAUAGCUGGAAACAGCAAUGUAAGAAGGCUGCUCCGACA | 19 | 258 |  |  |
| UGUCGGAGCAGAGGAUAUUACAUGAGGAUCACCCAUGUCUGAACCAAUAGCUGGAAACAGCAAUGUAAGAAGGCUGCUCCGACA | 154 | 432 |  |  |
| UGUGCGUCAGGAUAUUCUAUUUAUUACAUGAGGAUCACCCAUGUGAAUGUACAAGGGUGUGAAGAAGGGACUUGUC | 686 | 526 |  |  |
| UGUGCUGAAGGAUAUGCGUAAGCUCGGUGACGAGCAGAUCUACAUGAGGAUCACCCAUGUAGAAGGUCAGUACU | 16 | 18.4 |  |  |
| UGUGUGAGACAGGAUAUGCCGGUUGAAUUGCUGGUAGAAGGGUCUACAUGAGGAUCACCCAUGUGGCCGGUUGG | 18.7 | 25.5 |  |  |
| UGUUAAAUUGAUCCUGCAAGUACAUGAGGAUCACCCAUGUGCUAGGAUAUCGCGCAGCUAAAGACCGAGAAGGAGCACAAUGUA | 39.2 | 97.7 |  |  |
| UGUUAAUAUCGAGGAUAUGUCUAGACACAUGAGGAUCACCCAUGUAUGUGUAUAGAAGGCGAUAUUAACAGCAUGUUACAUGCG |  |  | 37.2 | 17.4 |
| UGUUGGAGCGAGAAGGGACGAUGGGAAGCUGUAGGCUGGCACUGUAGACAUGAGGAUCACCCAUGUCAGGAUAUUGCCGAACUA | 5.83 | 7.71 |  |  |
| UGUUGUAUUACAGGAUAUCUAGUAUUGUUAUUUAGAGAAGGGUAUUCACAUGAGGAUCACCCAUGUAUAUACGAGGAAGUUGUG |  |  | 38.4 | 41.4 |
| UGUUGUAUUACAGGAUAUCUAUUAGAUUUAUUUAGAGAAGGGUAUUCACAUGAGGAUCACCCAUGUAUAUACGAGGAAGUUGUG |  |  | 57 | 58.6 |

| Sequence | apparent Kd [1] [nM] | apparent Kd [2] [nM] | apparent Kd [3] [nM] | apparent Kd [4] [nM] |
| --- | --- | --- | --- | --- |
| UGUUGUAUUACAGGAUAUCUAUUAUUUUUAGUUAGAGAAGGGUAUUCACAUGAGGAUCACCCAUGUAUAUACGAGGAAGUUGUG |  |  | 43.5 | 44.3 |
| UGUUGUAUUACAGGAUAUCUAUUGGUUUUAUUUAGAGAAGGGUAUUCACAUGAGGAUCACCCAUGUAUAUACGAGGAAGUUGUG |  |  | 60.5 | 66.9 |
| UGUUUAUAUGAAGGAUAUACUUAACAUGAGGAUCACCCAUGUGGUGUUGUGAGUGAGUGAGUUUAGUAGAAGGUCAAUUAUUUU | 286 | 643 |  |  |
| UUAAAUCAUGUAGGAUAUGCAUGGCGAAGCUACGCAGAAGGACAUGAGGAUCACCCAUGUUAUAGCGUCCGAAUAAGGAUGCAA | 90.7 | 199 |  |  |
| UUAAAUCAUGUAGGAUAUGCAUGGCGAAGCUACGCAGAAGGACAUGAGGAUCACCCAUGUUAUAGCGUCUGGAAACAGAUGCAA | 101 | 177 |  |  |
| UUAAAUCAUGUAGGAUAUGCAUGGCGAAGCUACGCAGAAGGACAUGAGGAUCACCCAUGUUAUAGCUACAGAGUUCUGUGGCAA | 102 | 233 |  |  |
| UUAAAUCAUGUAGGAUAUGCAUGGCGAAGCUACGCAGAAGGACAUGAGGAUCACCCAUGUUAUAGCUACCAAGUUAGGUGGCAA | 99 | 190 |  |  |
| UUAAAUCAUGUAGGAUAUGCAUGGCGAAGCUACGCAGAAGGACAUGAGGAUCACCCAUGUUCGAGCGUCUGAGUACAGAUGCAA | 19.1 | 59.8 |  |  |
| UUAAAUCAUGUAGGAUAUGCAUGGCGAAGCUACGCAGAAGGACAUGAGGAUCACCCAUGUUCGAGGGUCUGAGUACAGAUCCAA | 23.6 | 123 |  |  |
| UUAAAUCAUGUAGGAUAUGCAUGGCGAAGCUACGCAGAAGGACAUGAGGAUCACCCAUGUUCUAGCUACCGAGUACGGUGGCAA | 20.6 | 86.3 |  |  |
| UUAACAUGAGGAUCACCCAUGUAUAGGGAGUUAACAAUUGGACAGGAUAUUGAAGAUGUAGAUAGCAAGAAGGGUCGGUAGUCU |  |  | 38.9 | 35.8 |
| UUAAUGAUGUUAGGAUAUACAUGAGGAAUCCUCGUAGAAGGAACAUGACAUGAGGAUCACCCAUGUAACGCUCCGUAGAGCGUA |  |  | 70.2 | 94.3 |
| UUAAUUAAUUAAUUGCAGAAACAUGAGGAUCACCCAUGUAUAUAGGAUAUCGUCAGGAAUACUGACGAGAAGGAUAUACACUGC | 23.4 | 32.5 |  |  |
| UUAAUUAAUUAAUUGCAGAUUACAUGAGGAUCACCCAUGUAUAAGGAUAUCGUCAGGAAUACUGACGAGAAGGUAUACAACUGC | 20.3 | 25.4 |  |  |
| UUAAUUAUACAAGGAUAUCUAUUGUAGUUUCGACAUACAUGAGGAUCACCCAUGUUAGUAUGUUUAGAGAAGGUGUAUUUUCAG |  |  | 28.1 | 25.2 |
| UUAAUUCUGAUUCUUGAAAUACAUGAGGAUCACCCAUGUUCACAGGAUAUUGAUUAUGGUAGUAACAAGAAGGGUGUAUCAUAU | 66 | 113 |  |  |
| UUACAUACAAAGGUACAUGAGGAUCACCCAUGUUUGUUGGGAAGAAGGGUAACAGUACUACAUUUAUAGGAUAUUUCACAAAUA |  |  | 95.5 | 64 |
| UUACAUACAAAUGUACAUGAGGAUCACCCAUGUUUGUUGGGAAGAAGGGUAACAGUACUACACAUACAGGAUAUUUCACAAAUA |  |  | 54 | 34 |
| UUACCCUCAGUAAGGAUAUCUUUAUCUGCUGAUAUAGAGAAGGUACAUGAGGAUCACCCAUGUGCGAUUGGGCU | 116 | 282 |  |  |
| UUACCUCAUGAGAAGGACAUGAGGAUCACCCAUGUAGGAUAUCGUGGAAGACAGGUAUUGAAUCUUCGGAUUCAAUACCUGUCU |  |  | 331 | 17.1 |
